In brackets after ≈: the same amount, converted by molar mass. Where two headings read alike, the source gives them in different places.
Columns and labels:
P. falciparum strain 803 = assay: Parasites growth inhibition assay, strain 803; format: cell-based; settings: Plasmodium falciparum
How it was run: (§1)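 P. falciparum grown in type O human red cells in RPMI 1640 with Albumax I, hypoxanthine, bicarbonate, 15 mmol/L HEPES and gentamycin, under 5% O₂/5% CO₂/90% N₂. Synchronised with alanine/HEPES or 5% sorbitol. Mid-ring parasites (0.5% parasitemia, 2% hematocrit) exposed to serially diluted test compound in triplicate for 72 h at 37 °C.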

[1] = system: 3D7 strain of P. falciparum; assay: Parasites growth inhibition assay; format: cell-based; settings: Plasmodium falciparum
How it was run: as §1

[2] = system: P. falciparum strain CP286; assay: Parasites growth inhibition assay, strain CP286; format: cell-based; settings: Plasmodium falciparum
How it was run: as §1

HepG2 cells = assay: Cytotoxicity assay; format: cell-based, Human; settings: CC50 / EC50 on 3D7
How it was run: (§2)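 HepG2 cells in DMEM with 10% FBS and penicillin-streptomycin, seeded at 6,000/well and attached overnight at 37 °C, 5% CO₂. Test compound in DMSO diluted into medium and added; 24 h incubation. CCK-8 added for 2–4 h, then absorbance read at 450 nm. CC50 (reported as EC50) from nonlinear logistic regression. SI is CC50 over 3D7 EC50.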

Cytotoxicity assay = format: cell-based, Human; settings: human, HepG2 cells
How it was run: as §2

[3] = system: P. falciparum strain Fab9; assay: Parasites growth inhibition assay, strain Fab9; format: cell-based; settings: Plasmodium falciparum
How it was run: as §1

[4] = Measurement of solubility; format: physicochemical; settings: thermodynamic from solid
How it was run: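 Solid added to solvent to supersaturation and shaken 24 h at room temperature, then centrifuged and filtered. Aqueous supernatants were quantified by reversed-phase HPLC against a standard curve prepared in methanol. For organic solvents, the dissolved solid was weighed after removing solvent under reduced pressure.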

P. falciparum strain Dd2 = assay: Parasites growth inhibition assay, strain Dd2; format: cell-based; settings: Plasmodium falciparum
How it was run: as §1

[5] = system: wildtype (WT) D10 parasites; assay: Parasites growth inhibition assay, wildtype D10 strain; format: cell-based; settings: Plasmodium falciparum
How it was run: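 Wildtype D10 or yDHOD-transgenic D10 parasites were challenged with test compound with or without 50 nmol/L proguanil. Growth inhibition used SYBR Green I: mid-ring cultures at 0.5% parasitemia and 2% hematocrit, in triplicate, for 72 h at 37 °C under 5% O₂/5% CO₂. Plates were freeze-thawed and lysed with SYBR Green I buffer, and fluorescence read at 485/538 nm. EC50 by nonlinear regression.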

P. falciparum strain GB4 = assay: Parasites growth inhibition assay, strain GB4; format: cell-based; settings: Plasmodium falciparum
How it was run: as §1

[6] = system: P. falciparum strain PC26; assay: Parasites growth inhibition assay, strain PC26; format: cell-based; settings: Plasmodium falciparum
How it was run: as §1

P. falciparum strain C2A = assay: Parasites growth inhibition assay, strain C2A; format: cell-based; settings: Plasmodium falciparum
How it was run: as §1

[7] = system: various P. falciparum strains; assay: Parasites growth inhibition on the panel of various P. falciparum strains; format: cell-based, Plasmodium falciparum; settings: all strains of Table 2
How it was run: as §1

Pfbc1 = biological target: T1, Pfbc1 (Plasmodium falciparum, UniProt Q02768); assay: Decylubiquinol-cytochrome c reductase activity of Pfbc1; format: biochemical, P. falciparum
T1 sequence (Q02768 1-376): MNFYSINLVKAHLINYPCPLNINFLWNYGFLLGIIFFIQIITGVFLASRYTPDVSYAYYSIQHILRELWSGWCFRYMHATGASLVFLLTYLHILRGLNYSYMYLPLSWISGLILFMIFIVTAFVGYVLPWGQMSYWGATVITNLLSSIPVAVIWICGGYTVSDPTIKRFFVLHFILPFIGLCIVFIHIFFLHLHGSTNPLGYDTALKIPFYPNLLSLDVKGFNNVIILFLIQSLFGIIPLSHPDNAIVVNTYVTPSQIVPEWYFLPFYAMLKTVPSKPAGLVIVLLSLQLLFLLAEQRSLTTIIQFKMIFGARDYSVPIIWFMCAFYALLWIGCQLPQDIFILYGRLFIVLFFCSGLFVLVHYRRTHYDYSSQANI

[8] = system: Plasmodium yoelii-infected mouse models; assay: In vivo efficacy study on P. yoelii-infected mice; settings: once a day for 4 days
How it was run: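 Female BALB/c mice (25 g, 6–8 weeks), specific pathogen-free, five per group. Infected intraperitoneally with about 1×10⁶ P. yoelii-infected red cells on Day 0, then randomised. Test compound in aqueous 5% DMSO / 18% PEGylated castor oil given intraperitoneally once daily for 4 days from Day 1. Chloroquine and DMSO groups included. Parasitemia by Giemsa-stained smear microscopy; survival followed, with CO₂ euthanasia at distress. Mean ± SD, n = 5.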

[9] = biological target: PFQi4 bc1 complex with P. falciparum-like modifications in the Qi-site (Saccharomyces cerevisiae, UniProt P00163, A191L/F225L/I17L/I195F/I226L/L198I/L40F/M221F/Q22C/S20Y/S34F/V41F/Y16H); assay: Decylubiquinol-cytochrome c reductase activity, yeast bc1 mutant PFQi4; format: biochemical
How it was run: (§3)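 Yeast cytochrome b mutants carry P. falciparum-like substitutions and are otherwise isogenic. Mitochondria from mid-log YPGal cultures were made via zymolyase protoplasts, osmotic shock and differential centrifugation; bc1 content came from dithionite-reduced spectra. Assay at room temperature: 20 µmol/L cytochrome c in 10 mmol/L potassium phosphate pH 7, 0.01% lauryl-maltoside, 1 mmol/L KCN. bc1 was 6 nmol/L (wildtype) or 20 nmol/L (mutants), started with 40 µmol/L decylubiquinol.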

PfNDH2 = biological target: T2, PfNDH2 (Plasmodium falciparum, UniProt Q8I302); assay: Enzymatic activity assay of PfNDH2; format: biochemical, P. falciparum
T2 sequence (Q8I302 1-533): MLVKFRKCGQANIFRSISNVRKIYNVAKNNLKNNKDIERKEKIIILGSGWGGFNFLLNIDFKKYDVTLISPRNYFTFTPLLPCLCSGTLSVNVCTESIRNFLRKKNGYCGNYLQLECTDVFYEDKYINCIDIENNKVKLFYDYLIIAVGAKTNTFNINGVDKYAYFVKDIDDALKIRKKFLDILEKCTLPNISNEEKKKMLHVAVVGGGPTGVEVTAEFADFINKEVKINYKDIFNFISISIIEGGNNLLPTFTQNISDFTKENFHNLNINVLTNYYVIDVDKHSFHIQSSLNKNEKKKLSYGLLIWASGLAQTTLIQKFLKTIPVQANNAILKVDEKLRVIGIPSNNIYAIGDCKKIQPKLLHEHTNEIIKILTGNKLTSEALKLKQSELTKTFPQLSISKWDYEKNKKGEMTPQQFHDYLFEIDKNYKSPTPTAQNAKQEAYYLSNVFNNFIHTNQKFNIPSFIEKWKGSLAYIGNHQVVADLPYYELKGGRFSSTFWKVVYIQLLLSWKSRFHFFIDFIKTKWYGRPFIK
How it was run: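 Reaction started with enzyme; NADH decrease followed continuously at 340 nm (ε 6220 L/(mol·cm)); IC50 by nonlinear regression. Kinetics varied UQ₁ (5–100 µmol/L) or NADH (10–600 µmol/L) at several inhibitor concentrations; Lineweaver–Burk analysis.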

[10] = biological target: PF11 bc1 complex with P. falciparum-like modifications in the Qo-site (Saccharomyces cerevisiae, UniProt P00163, C133V/C134L/F296L/H141Y/I299L/L275F/M295V/R283K/V135P/Y136W); assay: Decylubiquinol-cytochrome c reductase activity, yeast bc1 mutant PF11; format: biochemical
How it was run: as §3

[11] = biological target: T3, wildtype yeast bc1 complex (Saccharomyces cerevisiae, UniProt P00163); assay: Decylubiquinol-cytochrome c reductase activity, wildtype yeast bc1; format: biochemical; settings: at 10 μmol/L, data not shown
How it was run: as §3

[12] = biological target: T4, PF12 bc1 complex (PF11 changes plus Y279S) (Saccharomyces cerevisiae, UniProt P00163, C133V/C134L/F296L/H141Y/I299L/L275F/M295V/R283K/V135P/Y136W/Y279S); assay: Decylubiquinol-cytochrome c reductase activity, yeast bc1 mutant PF12; format: biochemical
[13] = biological target: T3, wildtype yeast bc1 complex; settings: at 1 μmol/L; cited from earlier work
[14] = biological target: T4, PF12 bc1 complex (PF11 changes plus Y279S); settings: cited from earlier work
[15] = 0.01 mol/L HCl, pH 2, simulated gastric fluid
[16] = dichloromethane, organic solvent or mixture
[17] = methanol, organic solvent or mixture

Row | SMILES | EC50 (P. falciparum strain 803) [nM] | EC50 [1] [nM] | EC50 [2] [nM] | SI (selectivity index) (HepG2 cells) | CC50 at 24 h (Cytotoxicity assay) [nM] | EC50 [3] [nM] | solubility at 24 h [4, 15] [mM] | solubility at 24 h [4, 16] [mM] | solubility at 24 h [4, 17] [mM] | solubility at 24 h ([4]; water) [mM] | EC50 (P. falciparum strain Dd2) [nM] | EC50 [5] [nM] | EC50 (P. falciparum strain GB4) [nM] | EC50 [6] [nM] | EC50 (P. falciparum strain C2A) [nM] | further results
1 | Cc1c(-c2ccc(Cc3ccc(OC(F)(F)F)cc3)c(CN3CCCC3)c2)[nH]c2cccc(F)c2c1=O [Compound 25] | 9.81 | 2.89 | 4.81 | >3460 | > 10000 | 5.33 | 0.45 (≈ 230 µg/mL) | 30 (≈ 15300 µg/mL) | 37 (≈ 18900 µg/mL) | 0.0163 (≈ 8.32 µg/mL) | 2.18 | 2.32 | 1.41 | 3.3 | 7.01 | 
2 | CCCN(C)Cc1cc(-c2[nH]c3cccc(F)c3c(=O)c2C)ccc1Cc1ccc(OC(F)(F)F)cc1 [RYL-581] | 0.96 | 0.056 |  | >178,571 | > 10000 | 0.27 | 0.428 (≈ 219 µg/mL) | 64 (≈ 32800 µg/mL) | 37 (≈ 19000 µg/mL) | 0.0136 (≈ 6.97 µg/mL) | 0.44 | 0.7 | 0.23 | 0.31 | 0.29 | EC50 values on various strains, in words [7]: sub-nanomolar; IC50 (Pfbc1): 0.51 nM; Day by which parasites were completely cleared ([8]; 3 mg/kg/d intraperitoneal): ≤ 22 days; Final survival rate ([8]; 3 mg/kg/d intraperitoneal, 5 mice): 80%; Day by which all mice were cured ([8]; 10 mg/kg/d intraperitoneal): ≤ 16 days; Survival rate ([8]; 10 mg/kg/d intraperitoneal, 5 mice): 100%; IC50 [9]: ~10000 nM; Resistance of PFQi4 bc1 complex compared to wild type [9]: increased reactivity; Potency on PfNDH2 decreased as compared to RYL-552 (PfNDH2): 11 fold; IC50 (PfNDH2; IC50 PfNDH2, 200 μmol/L NADH, 100 μmol/L UQ1): 42.2 nM; Type of inhibition of PfNDH2 (Lineweaver–Burk) (PfNDH2; substrates Q (UQ1) and NADH varied): non-competitive; IC50 [10]: ~300 nM; Inhibition of wildtype yeast bc1 complex [11]: only slight inhibition; IC50 [12]: ~1000 nM; Increase of mid-point inhibitory concentration PF12 compared to PF11 [12]: three-fold
3 | O=C1C(O)=C([C@H]2CC[C@H](c3ccc(Cl)cc3)CC2)C(=O)c2ccccc21 [Atovaquone, atovaquone, reference compound] |  | 0.45 |  |  | > 10000 |  | 0.0006 (≈ 0.22 µg/mL) | 29 (≈ 10600 µg/mL) | 29 (≈ 10600 µg/mL) | 0.0007 (≈ 0.257 µg/mL) |  |  |  |  |  | Inhibition of wildtype yeast bc1 complex [13]: fully inhibited; Increase of mid-point inhibitory concentration PF12 compared to PF11 [14]: > 100 fold
4 | CCCCCN(C)Cc1cc(-c2[nH]c3cccc(F)c3c(=O)c2C)ccc1Cc1ccc(OC(F)(F)F)cc1 [Compound 30] |  | 0.61 |  | >16,393 | > 10000 |  | 0.337 (≈ 182 µg/mL) | 370 (≈ 200000 µg/mL) | 34 (≈ 18400 µg/mL) | 0.0064 (≈ 3.46 µg/mL) |  |  |  |  |  | 
5 | CCCCCCCN(C)Cc1cc(-c2[nH]c3cccc(F)c3c(=O)c2C)ccc1Cc1ccc(OC(F)(F)F)cc1 [Compound 31] |  | 0.3 |  | >33,333 | > 10000 |  | 0.0194 (≈ 11 µg/mL) | 420 (≈ 239000 µg/mL) | 32 (≈ 18200 µg/mL) | 0.002 (≈ 1.14 µg/mL) |  |  |  |  |  | 
6 | Cc1c(-c2ccc(Cc3ccc(OC(F)(F)F)cc3)c(CN(C)C)c2)[nH]c2cccc(F)c2c1=O [Compound 24] | 9.3 | 2.09 | 4.56 | >4785 | > 10000 | 6.01 | 0.496 (≈ 240 µg/mL) | 19 (≈ 9210 µg/mL) | 110 (≈ 53300 µg/mL) | 0.04 (≈ 19.4 µg/mL) | 2.05 | 3.23 | 1.02 | 3.17 | 1.44 | 
